Measurements taken from ChEMBL document CHEMBL1149123, “Antineoplastic agents. 499. Synthesis of hystatin 2 and related 1H-benzo[de][1,6]-naphthyridinium salts from aaptamine” (J Med Chem, 2004).
Calls of active or inactive are those of the source. No cut-off for these calls is given here.

Key:
[1] = Effect on tubulin assembly was determined; type: functional
Method in brief: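 Tubulin assembly tested in vitro, top concentration […].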

MCF7 = assay: Inhibition of breast MCF-7 cell proliferation; type: functional; details: Homo sapiens, read-out: ED50 (the source's name)
BXPC-3 = assay: Inhibition of pancreatic BXPC-3 cell proliferation; type: functional; details: Homo sapiens, read-out: ED50 (the source's name)
P388 = assay: Inhibition of murine leukemia P388 cell proliferation; type: functional; details: Mus musculus, read-out: ED50 (the source's name)
[2] = biological target: Protein kinase C alpha type (Homo sapiens) (UniProt P17252); assay: Inhibition of PKC alpha at […]; details: concentration not given here
Method in brief: (§1)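 PKC alpha ligand binding, measured as inhibition of [20-³H]phorbol 12,13-dibutyrate binding at a single compound concentration of […]. Triplicate measurements in single or triplicate experiments, depending on compound. Reported as percent inhibition, mean ± SEM.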

SF-268 = assay: Inhibition of CNS SF-268 cell proliferation; type: functional; details: Homo sapiens, read-out: ED50 (the source's name)
DU-145 = assay: Inhibition of prostate DU-145 cell proliferation; type: functional; details: Homo sapiens, read-out: ED50 (the source's name)
KM-20L2 = assay: Inhibition of colon KM20L2 cell proliferation; type: functional; details: Homo sapiens, read-out: ED50 (the source's name)
NCI-H460 = assay: Inhibition of lung NCI-H460 cell proliferation; type: functional; details: Homo sapiens, read-out: ED50 (the source's name)
Escherichia coli = assay: Antimicrobial activity against Escherichia coli; No inhibition at 64 ug/mL; type: functional
Cryptococcus neoformans = assay: Antimicrobial activity against Cryptococcus neoformans; No inhibition at 64 ug/mL; type: functional, organism-based
Enterobacter cloacae = assay: Antimicrobial activity against Enterobacter cloacae; No inhibition at 64 ug/mL; type: functional, organism-based
Enterococcus faecalis = assay: Antimicrobial activity against Enterococcus faecali; No inhibition at 64 ug/mL; type: functional
Neisseria gonorrhoeae [3] = assay: Antimicrobial activity against Neisseria gonorrhoeae; type: functional
Streptococcus pneumoniae [4] = assay: Antimicrobial activity against Streptococcus pneumoniae; No inhibition at 64 ug/mL; type: functional
Staphylococcus aureus = assay: Antimicrobial activity against Staphylococcus aureus; No inhibition at 64 ug/mL; type: functional, organism-based
Micrococcus luteus [5] = assay: Antimicrobial activity against Micrococcus luteus; No inhibition at 64 ug/mL; type: functional, organism-based
Candida albicans = assay: Antimicrobial activity against Candida albicans; No inhibition at 64 ug/mL; type: functional, organism-based
[6] = system: Stenotrophomonas maltophilia; assay: Antimicrobial activity against Stenotrophomonas maltophilia; No inhibition at 64 ug/mL; type: functional, organism-based
Neisseria gonorrhoeae [7] = assay: Antimicrobial activity against Neisseria gonorrhoeae; No inhibition at 64 ug/mL; type: functional
Micrococcus luteus [8] = assay: Antimicrobial activity against Micrococcus luteus; 8-16; type: functional
[9] = biological target: Protein kinase C alpha type (Homo sapiens) (UniProt P17252); assay: Displacement of [20-3H]-phorbol 12,13-dibutyrate from protein kinase C alpha at […]; details: concentration not given here; method in brief: as §1
[10] = system: Mycobacterium tuberculosis; assay: Antimicrobial activity against Mycobacterium tuberculosis at 6.25 ug/mL; type: functional
[11] = biological target: Protein kinase C alpha type (Homo sapiens) (UniProt P17252); assay: Inhibition of PKC alpha
Method in brief: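 Competition with [20-³H]phorbol 12,13-dibutyrate binding to PKC alpha. Full dose–response curves of binding inhibition were determined.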

Micrococcus luteus [12] = assay: Antimicrobial activity against Micrococcus luteus; 0.5-2; type: functional
Streptococcus pneumoniae [13] = assay: Antimicrobial activity against Streptococcus pneumoniae; type: functional
Micrococcus luteus [14] = assay: Antimicrobial activity against Micrococcus luteus; type: functional

## COc1cc2ccnc3c2c(c1O)N(C)C=C3 [ISOAAPTAMINE]
[1]
  IC50: 31 µM

## COc1cc2c3c(ccnc3c1OC)N(C)C=C2
MCF7
  EC50: > 10 µg/mL
BXPC-3
  EC50: > 10 µg/mL
P388
  EC50: > 10 µg/mL
[2]
  inhibition: < 6%
SF-268
  EC50: > 10 µg/mL
DU-145
  EC50: > 10 µg/mL
KM-20L2
  EC50: > 10 µg/mL
NCI-H460
  EC50: > 10 µg/mL

## COc1cc(CN2C=Cc3cc(OC)c(OC)c4nccc2c34)cc(OC)c1OC.Cl
Escherichia coli
  Activity: inactive
Cryptococcus neoformans
  Activity: inactive
MCF7
  EC50: > 10 µg/mL
Enterobacter cloacae
  Activity: inactive
Enterococcus faecalis
  Activity: inactive
BXPC-3
  EC50: > 10 µg/mL
P388
  EC50: 4.64 µg/mL
Neisseria gonorrhoeae [3]
  Activity: 64 µg/mL
[2]
  inhibition: < 6%
SF-268
  EC50: > 10 µg/mL
Streptococcus pneumoniae [4]
  Activity: inactive
Staphylococcus aureus
  Activity: inactive
DU-145
  EC50: > 10 µg/mL
Micrococcus luteus [5]
  Activity: inactive
Candida albicans
  Activity: inactive
KM-20L2
  EC50: 3.4 µg/mL
NCI-H460
  EC50: > 10 µg/mL
[6]
  Activity: inactive

## COc1ccc(C[n+]2ccc3c4c(cc(OC)c(OC)c42)C=CN3Cc2cc(OC)c(OC)c(OC)c2)cc1O.[Br-]
Escherichia coli
  Activity: inactive
Cryptococcus neoformans
  Activity: inactive
MCF7
  EC50: > 10 µg/mL
Enterobacter cloacae
  Activity: inactive
Enterococcus faecalis
  Activity: inactive
BXPC-3
  EC50: > 10 µg/mL
P388
  EC50: > 10 µg/mL
[2]
  inhibition: 43.2%
SF-268
  EC50: > 10 µg/mL
Streptococcus pneumoniae [4]
  Activity: inactive
Staphylococcus aureus
  Activity: inactive
Neisseria gonorrhoeae [7]
  Activity: inactive
Micrococcus luteus [8]
  Activity: 16 µg/mL
DU-145
  EC50: > 10 µg/mL
Candida albicans
  Activity: inactive
KM-20L2
  EC50: > 10 µg/mL
[9]
  inhibition: 16%
NCI-H460
  EC50: > 10 µg/mL
[6]
  Activity: inactive

## COc1cc2c3c(cc[n+](Cc4ccccc4)c3c1OC)N(Cc1ccccc1)C=C2.[Cl-]
Escherichia coli
  Activity: 8 µg/mL
Cryptococcus neoformans
  Activity: inactive
[10]
  inhibition at 6.25 µg/mL: 98%
[11]
  ID50: 20.8 µM
MCF7
  EC50: 0.27 µg/mL
Enterobacter cloacae
  Activity: inactive
Enterococcus faecalis
  Activity: 32 µg/mL
BXPC-3
  EC50: 0.061 µg/mL
P388
  EC50: 0.234 µg/mL
Micrococcus luteus [12]
  Activity: 2 µg/mL
[2]
  inhibition: 71.1%
SF-268
  EC50: 0.064 µg/mL
Streptococcus pneumoniae [4]
  Activity: 32 µg/mL
Staphylococcus aureus
  Activity: inactive
Neisseria gonorrhoeae [7]
  Activity: 0.25 µg/mL
DU-145
  EC50: 0.036 µg/mL
Candida albicans
  Activity: inactive
KM-20L2
  EC50: 0.055 µg/mL
[9]
  inhibition: 11.8%
NCI-H460
  EC50: 0.26 µg/mL
[6]
  Activity: inactive

## COc1ccc(CN2C=Cc3cc(OC)c(OC)c4nccc2c34)cc1.Cl
Escherichia coli
  Activity: inactive
Cryptococcus neoformans
  Activity: inactive
MCF7
  EC50: 8 µg/mL
Enterobacter cloacae
  Activity: inactive
Enterococcus faecalis
  Activity: inactive
BXPC-3
  EC50: 4.2 µg/mL
P388
  EC50: 2.19 µg/mL
Neisseria gonorrhoeae [3]
  Activity: 64 µg/mL
[2]
  inhibition: < 6%
SF-268
  EC50: 8.2 µg/mL
Streptococcus pneumoniae [13]
  Activity: 64 µg/mL
Staphylococcus aureus
  Activity: inactive
Micrococcus luteus [14]
  Activity: 64 µg/mL
DU-145
  EC50: 3.1 µg/mL
Candida albicans
  Activity: inactive
KM-20L2
  EC50: 3.9 µg/mL
[9]
  inhibition: 9.2%
NCI-H460
  EC50: 5.1 µg/mL
[6]
  Activity: inactive

## COc1cc2c3c(ccnc3c1OC)N(Cc1ccccc1)C=C2.Cl
Escherichia coli
  Activity: inactive
Cryptococcus neoformans
  Activity: inactive
MCF7
  EC50: > 10 µg/mL
Enterobacter cloacae
  Activity: inactive
Enterococcus faecalis
  Activity: inactive
BXPC-3
  EC50: 4.3 µg/mL
P388
  EC50: 1.64 µg/mL
Neisseria gonorrhoeae [3]
  Activity: 64 µg/mL
[2]
  inhibition: < 6%
SF-268
  EC50: > 10 µg/mL
Streptococcus pneumoniae [13]
  Activity: 64 µg/mL
Staphylococcus aureus
  Activity: inactive
DU-145
  EC50: 4.4 µg/mL
Micrococcus luteus [5]
  Activity: inactive
Candida albicans
  Activity: inactive
KM-20L2
  EC50: 2.2 µg/mL
[9]
  inhibition: 6.4%
NCI-H460
  EC50: 4.9 µg/mL
[6]
  Activity: inactive

## COc1cc2c3c(cc[n+](C)c3c1OC)N(C)C=C2.[I-]
MCF7
  EC50: 4.9 µg/mL
BXPC-3
  EC50: 7.1 µg/mL
P388
  EC50: 3.89 µg/mL
[2]
  inhibition: < 6%
SF-268
  EC50: 0.69 µg/mL
DU-145
  EC50: 3.5 µg/mL
KM-20L2
  EC50: 6.1 µg/mL
NCI-H460
  EC50: > 10 µg/mL
